# Test results published in ChEMBL document CHEMBL4184106, “Discovering alkylamide derivatives of bexarotene as new therapeutic agents against triple-negative breast cancer” (Bioorg Med Chem Lett, 2018).
# Activity calls are given as the source filed them. The rule behind the calls is not given here.
# Tests used:
# MCF7 [1] = assay: Induction of apoptosis in human MCF7 cells assessed as ratio of cleaved caspase-8 to beta-actin level at 5 uM by western blot analysis (reference value: 1); type: functional
# MCF7 [2] = assay: Inhibition of mammosphere formation in human MCF7 cells assessed as ratio of Sox2 to beta actin level at 5 uM by Western blot analysis (Rvb= 1); type: functional
# In short: (§1)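 Post-treatment cell lysates were probed by Western blot for CSC markers, with β-actin as the loading control. Band densitometry was normalized to DMSO-treated samples.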
# BT-549 [3] = assay: Induction of apoptosis in nuclear fractions of human BT549 cells assessed as ratio of cleaved PARP to beta-actin level at 5 uM by western blot analysis (reference value: 1)
# MDA-MB-231 [4] = assay: Anti-migratory activity against human MDA-MB-231 cells assessed as reduction in wound closure at 5 uM up to 24 hrs by wound-healing assay; type: functional, cell-based
# In short: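 MDA-MB-231 monolayer was scratched to make a wound gap. Cells were treated alongside a DMSO vehicle control, and migration into the gap was imaged at 24 h.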
# MDA-MB-231 [5] = assay: Inhibition of mammosphere formation in human MDA-MB-231 cells assessed as ratio of KLF4 to beta actin level at 5 uM by Western blot analysis (Rvb= 1); type: functional; in short: as §1
# BT-549 [6] = assay: Effect on epithelial-mesenchymal transition in human BT549 cells assessed as ratio of slug to beta-actin level at 5 uM by Western blot analysis (reference value: 1); type: functional
# MDA-MB-231 [7] = assay: Effect on epithelial-mesenchymal transition in human MDA-MB-231 cells assessed as ratio of vimentin to beta-actin level at 5 uM by Western blot analysis (reference value: 1); type: functional
# BT-549 [8] = assay: Effect on beta-catenin translocation in nuclear fraction of human BT549 cells assessed as ratio of beta-catenin to beta-actin level at 10 uM by Western blot analysis (reference value: 1); type: functional
# BT-549 [9] = assay: Effect on beta-catenin translocation in cytosolic fraction of human BT549 cells assessed as ratio of beta-catenin to beta-actin level at 10 uM by Western blot analysis (reference value: 1); type: functional
# BT-549 [10] = assay: Induction of apoptosis in human BT549 cells assessed as ratio of cleaved caspase-9 to beta-actin level at 5 uM by western blot analysis (reference value: 1); type: functional
# BT-549 [11] = assay: Cytotoxicity against human BT549 cells assessed as reduction in cell viability by MTT assay; type: functional, cell-based
# BT-549 [12] = assay: Cytotoxicity against human BT549 cells assessed as reduction in cell viability at 5 uM by MTT assay; type: functional
# BT-549 [13] = assay: Induction of apoptosis in human BT549 cells assessed as ratio of cleaved caspase-8 to beta-actin level at 5 uM by western blot analysis (reference value: 1); type: functional
# BT-549 [14] = assay: Effect on epithelial-mesenchymal transition in human BT549 cells assessed as ratio of E-cadherin to beta-actin level at 5 uM by Western blot analysis (reference value: 1); type: functional
# MCF7 [15] = assay: Cytotoxicity against human MCF7 cells assessed as reduction in cell viability at 5 uM by MTT assay; type: functional
# MDA-MB-231 [16] = assay: Induction of apoptosis in human MDA-MB-231 cells assessed as ratio of cleaved caspase-9 to beta-actin level at 5 uM by western blot analysis (reference value: 1); type: functional
# MDA-MB-231 [17] = assay: Induction of apoptosis in nuclear fractions of human MDA-MB-231 cells assessed as ratio of PARP to beta-actin level at 10 uM by western blot analysis (reference value: 1); type: functional
# MDA-MB-231 [18] = assay: Induction of apoptosis in nuclear fractions of human MDA-MB-231 cells assessed as ratio of cleaved PARP to beta-actin level at 10 uM by western blot analysis (reference value: 1); type: functional
# MDA-MB-231 [19] = assay: Effect on epithelial-mesenchymal transition in human MDA-MB-231 cells assessed as ratio of E-cadherin to beta-actin level at 5 uM by Western blot analysis (reference value: 1); type: functional
# MDA-MB-231 [20] = assay: Effect on epithelial-mesenchymal transition in human MDA-MB-231 cells assessed as ratio of slug to beta-actin level at 5 uM by Western blot analysis (reference value: 1); type: functional
# MDA-MB-231 [21] = assay: Induction of apoptosis in human MDA-MB-231 cells assessed as ratio of cleaved caspase-3 to beta-actin level at 5 uM by western blot analysis (reference value: 1); type: functional
# MCF7 [22] = assay: Inhibition of mammosphere formation in human MCF7 cells assessed as ratio of Nanog to beta actin level at 5 uM by Western blot analysis (Rvb= 1); type: functional; in short: as §1
# BT-549 [23] = assay: Induction of apoptosis in human BT549 cells assessed as ratio of cleaved caspase-3 to beta-actin level at 5 uM by western blot analysis (reference value: 1); type: functional
# MDA-MB-231 [24] = assay: Cytotoxicity against human MDA-MB-231 cells assessed as reduction in cell viability by MTT assay; type: functional, cell-based
# MCF7 [25] = assay: Induction of apoptosis in human MCF7 cells assessed as ratio of cleaved caspase-9 to beta-actin level at 5 uM by western blot analysis (reference value: 1); type: functional
# MCF-10A [26] = assay: Induction of apoptosis in human MCF10A cells assessed as ratio of cleaved caspase-8 to beta-actin level at 5 uM by western blot analysis (reference value: 1); type: cell-based
# BT-549 [27] = assay: Inhibition of mammosphere formation in human BT549 cells assessed as ratio of KLF4 to beta actin level at 5 uM by Western blot analysis (Rvb= 1); type: functional
# MCF7 [28] = assay: Inhibition of mammosphere formation in human MCF7 cells assessed as ratio of C-Myc to beta actin level at 5 uM by Western blot analysis (Rvb= 1); type: functional; in short: as §1
# MDA-MB-231 [29] = assay: Effect on beta-catenin translocation in nuclear fraction of human MDA-MB-231 cells assessed as ratio of beta-catenin to beta-actin level at 10 uM by Western blot analysis (reference value: 1); type: functional
# MCF7 [30] = assay: Inhibition of mammosphere formation in human MCF7 cells at 10 uM after 7 days by microscopic method; type: functional, cell-based
# In short: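 MCF-7 cells were grown under mammosphere-forming conditions with compound. Spheres 60 μm or larger were counted for quantitation.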
# MDA-MB-231 [31] = assay: Inhibition of mammosphere formation in human MDA-MB-231 cells assessed as ratio of C-Myc to beta actin level at 5 uM by Western blot analysis (Rvb= 1); type: functional; in short: as §1
# MCF7 [32] = assay: Inhibition of mammosphere formation in human MCF7 cells assessed as ratio of Oct4A to beta actin level at 5 uM by Western blot analysis (Rvb= 1); type: functional; in short: as §1
# MCF7 [33] = assay: Inhibition of colony formation in human MCF7 cells at 5 uM supplemented with fresh medium containing compound every 3 to 4 days for 7 days by crystal violet staining based adherent cell colony-forming assay; type: functional
# In short: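 MCF-7 cells were plated for adherent colony formation and treated for 7 days. Colonies were counted at the end of treatment and normalized to untreated samples.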
# BT-549 [34] = assay: Inhibition of mammosphere formation in human BT549 cells assessed as ratio of C-Myc to beta actin level at 5 uM by Western blot analysis (Rvb= 1); type: functional
# MDA-MB-231 [35] = assay: Induction of apoptosis in human MDA-MB-231 cells assessed as ratio of cleaved caspase-8 to beta-actin level at 5 uM by western blot analysis (reference value: 1); type: functional
# BT-549 [36] = assay: Effect on epithelial-mesenchymal transition in human BT549 cells assessed as ratio of vimentin to beta-actin level at 5 uM by Western blot analysis (reference value: 1); type: functional
# MCF-10A [37] = assay: Cytotoxicity against human MCF10A cells assessed as reduction in cell viability at 5 uM by MTT assay; type: cell-based
# BT-549 [38] = assay: Induction of apoptosis in nuclear fractions of human BT549 cells assessed as ratio of PARP to beta-actin level at 10 uM by western blot analysis (reference value: 1); type: functional
# MCF-10A [39] = assay: Induction of apoptosis in human MCF10A cells assessed as ratio of cleaved caspase-9 to beta-actin level at 5 uM by western blot analysis (reference value: 1); type: cell-based
# MDA-MB-231 [40] = assay: Inhibition of colony formation in human MDA-MB-231 cells at 10 uM supplemented with fresh medium containing compound every 3 days for 10 days by microscopic method based soft agar colony formation assay; type: functional, cell-based
# MDA-MB-231 [41] = assay: Cytotoxicity against human MDA-MB-231 cells assessed as reduction in cell viability at 5 uM by MTT assay; type: functional
# MCF7 [42] = assay: Induction of apoptosis in human MCF7 cells assessed as ratio of cleaved caspase-3 to beta-actin level at 5 uM by western blot analysis (reference value: 1); type: functional
# MCF-10A [43] = assay: Induction of apoptosis in human MCF10A cells assessed as ratio of cleaved caspase-3 to beta-actin level at 5 uM by western blot analysis (reference value: 1); type: cell-based
# MDA-MB-231 [44] = assay: Effect on beta-catenin translocation in cytosolic fraction of human MDA-MB-231 cells assessed as ratio of beta-catenin to beta-actin level at 10 uM by Western blot analysis (reference value: 1); type: functional
# MCF7 [45] = assay: Inhibition of mammosphere formation in human MCF7 cells assessed as ratio of KLF4 to beta actin level at 5 uM by Western blot analysis (Rvb= 1); type: functional; in short: as §1
smiles,measurement,setting,value
C=C(c1ccc(C(=O)O)cc1)c1cc2c(cc1C)C(C)(C)CCC2(C)C [BEXAROTENE],Ratio,MCF7 [1],1
same,Ratio,MCF7 [2],0.8
same,Ratio,BT-549 [3],1.7
same,Activity,MDA-MB-231 [4],inactive
same,Ratio,MDA-MB-231 [5],1.3
same,Ratio,BT-549 [6],1.3
same,Ratio,MDA-MB-231 [7],0.4
same,Ratio,BT-549 [8],0.7
same,Ratio,BT-549 [9],2.2
same,Ratio,BT-549 [10],1.3
same,EC50,BT-549 [11],> 56 µM
same,Activity,BT-549 [12],inactive
same,Ratio,BT-549 [13],1.1
same,Ratio,BT-549 [14],9.2
same,Activity,MCF7 [15],inactive
same,Ratio,MDA-MB-231 [16],3.2
same,Ratio,MDA-MB-231 [17],0.9
same,Ratio,MDA-MB-231 [18],1.6
same,Ratio,MDA-MB-231 [19],10.8
same,Ratio,MDA-MB-231 [20],1
same,Ratio,MDA-MB-231 [21],2.7
same,Ratio,MCF7 [22],1
same,Ratio,BT-549 [23],1.1
same,EC50,MDA-MB-231 [24],> 56 µM
same,Ratio,MCF7 [25],1.2
same,Ratio,MCF-10A [26],1
same,Ratio,BT-549 [27],1.2
same,Ratio,MCF7 [28],1
same,Ratio,MDA-MB-231 [29],1.8
same,inhibition,MCF7 [30],inactive
same,Ratio,MDA-MB-231 [31],1.2
same,Ratio,MCF7 [32],1.2
same,inhibition,MCF7 [33],inactive
same,Ratio,BT-549 [34],1.4
same,Ratio,MDA-MB-231 [35],3.4
same,Ratio,BT-549 [36],0.9
same,Activity,MCF-10A [37],Non-Toxic
same,Ratio,BT-549 [38],1.8
same,Ratio,MCF-10A [39],1.1
same,inhibition,MDA-MB-231 [40],inactive
same,Activity,MDA-MB-231 [41],inactive
same,Ratio,MCF7 [42],0.9
same,Ratio,MCF-10A [43],0.95
same,Ratio,MDA-MB-231 [44],2.4
same,Ratio,MCF7 [45],1
